Active and inactive are the calls of the source. The rule behind the calls is not given here.
How the values were obtained:
Integrin alpha-V/beta-3 = Integrin alpha-V/beta-3 (Homo sapiens, UniProt P05106+P06756); assay: Inhibition of vitronectin binding to human alphaVbeta3 integrin after 1 hr by ELISA; assay type: protein-complex assay
Procedure, shortened: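 Plates coated overnight at 4 °C with vitronectin 1.0 μg/mL in carbonate buffer pH 9.6, blocked 1 h with TSB (Ca2+, Mg2+, Mn2+, 1% BSA). Soluble human αvβ3 (final 1.0 μg/mL) with inhibitor (final 0.128–400 nM) 1 h at room temperature; detection by anti-CD51/61 then peroxidase secondary, absorbance 405 nm. Duplicates; IC50 from curve inflection point; internal standard per plate.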

Integrin alpha-5/beta-1 = Integrin alpha-5/beta-1 (Homo sapiens, UniProt P05556+P08648); assay: Inhibition of fibronectin binding to soluble alpha5beta1 integrin (unknown origin) after 1 hr by ELISA; assay type: protein-complex assay
Protein Mdm4 = biological target: T1, Protein Mdm4 (Homo sapiens, UniProt O15151); assay: Displacement of p53 from MDM4 in human SHSY-5Y cells incubated for 10 mins by sandwich ELISA method; assay type: cell-based
T1 sequence (O15151 whole entry): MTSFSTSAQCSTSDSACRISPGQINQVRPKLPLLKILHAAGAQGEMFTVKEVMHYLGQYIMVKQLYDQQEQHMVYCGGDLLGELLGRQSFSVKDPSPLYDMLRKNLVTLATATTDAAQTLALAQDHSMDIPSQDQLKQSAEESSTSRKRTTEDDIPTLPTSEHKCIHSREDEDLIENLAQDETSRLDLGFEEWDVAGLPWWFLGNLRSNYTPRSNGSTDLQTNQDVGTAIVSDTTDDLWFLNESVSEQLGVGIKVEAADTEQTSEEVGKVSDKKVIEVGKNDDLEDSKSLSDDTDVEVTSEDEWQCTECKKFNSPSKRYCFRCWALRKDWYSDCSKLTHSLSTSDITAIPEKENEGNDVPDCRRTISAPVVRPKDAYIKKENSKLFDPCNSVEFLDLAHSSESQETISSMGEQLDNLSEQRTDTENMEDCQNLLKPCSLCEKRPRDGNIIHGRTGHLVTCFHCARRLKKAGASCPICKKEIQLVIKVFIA

[1] = biological target: E3 ubiquitin-protein ligase Mdm2 (Homo sapiens, UniProt Q00987); assay: Displacement of p53 from MDM2 in human U87MG cells incubated for 10 mins by sandwich ELISA method; assay type: cell-based
T98G [2] = assay: Antiproliferative activity against human T98G cells harboring p53 mutant at nanomolar concentration after 72 hrs by MTS assay; assay type: functional, cell-based
Procedure, shortened: (§1)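 Cells seeded ~5000 cells/cm2, after 24 h medium replaced with compound in DMSO (DMSO 1% v/v in controls), alone or in combination at 100 nM each, or concentration series (U87MG 1–100 nM). 72 h exposure; proliferation read by MTS, expressed as % of DMSO control (mean ± SEM, N = 3); IC50 from sigmoid dose–response fit.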

Homo sapiens [3] = organism: Homo sapiens; settings: 100 nM
U-87 MG [4] = assay: Anti-invasive activity in human U87MG cells at 10 uM after 24 hrs by transwell assay; assay type: functional, U-87MG ATCC
Procedure, shortened: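 U87MG cells suspended in serum-free medium (60,000 cells), treated at 10 μM (each agent at 10 μM when combined), placed in upper chamber of Matrigel-coated (0.32 mg/mL) transwell; lower chamber RPMI with 10% FBS. Invasion 24 h at 37 °C; cells on lower membrane surface fixed with p-formaldehyde, crystal violet stained, counted in five random fields per filter. Mean ± SEM vs DMSO control.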

T98G [5] = assay: Antiproliferative activity against human T98G cells harboring p53 mutant at micromolar concentration after 72 hrs by MTS assay; assay type: functional, cell-based; procedure, shortened: as §1
U-87 MG [6] = assay: Antiproliferative activity against human U87MG cells after 72 hrs by MTS assay
Homo sapiens [7] = organism: Homo sapiens; settings: 100 nM; remark: listed apart in the source
Homo sapiens [8] = organism: Homo sapiens; settings: 100 nM; remark: listed apart in the source
Homo sapiens [9] = organism: Homo sapiens; settings: 100 nM; remark: listed apart in the source
Homo sapiens [10] = organism: Homo sapiens; settings: 100 nM; remark: listed apart in the source

Integrin alpha-5/beta-1, sequence (P05556 21-798 limits assumed): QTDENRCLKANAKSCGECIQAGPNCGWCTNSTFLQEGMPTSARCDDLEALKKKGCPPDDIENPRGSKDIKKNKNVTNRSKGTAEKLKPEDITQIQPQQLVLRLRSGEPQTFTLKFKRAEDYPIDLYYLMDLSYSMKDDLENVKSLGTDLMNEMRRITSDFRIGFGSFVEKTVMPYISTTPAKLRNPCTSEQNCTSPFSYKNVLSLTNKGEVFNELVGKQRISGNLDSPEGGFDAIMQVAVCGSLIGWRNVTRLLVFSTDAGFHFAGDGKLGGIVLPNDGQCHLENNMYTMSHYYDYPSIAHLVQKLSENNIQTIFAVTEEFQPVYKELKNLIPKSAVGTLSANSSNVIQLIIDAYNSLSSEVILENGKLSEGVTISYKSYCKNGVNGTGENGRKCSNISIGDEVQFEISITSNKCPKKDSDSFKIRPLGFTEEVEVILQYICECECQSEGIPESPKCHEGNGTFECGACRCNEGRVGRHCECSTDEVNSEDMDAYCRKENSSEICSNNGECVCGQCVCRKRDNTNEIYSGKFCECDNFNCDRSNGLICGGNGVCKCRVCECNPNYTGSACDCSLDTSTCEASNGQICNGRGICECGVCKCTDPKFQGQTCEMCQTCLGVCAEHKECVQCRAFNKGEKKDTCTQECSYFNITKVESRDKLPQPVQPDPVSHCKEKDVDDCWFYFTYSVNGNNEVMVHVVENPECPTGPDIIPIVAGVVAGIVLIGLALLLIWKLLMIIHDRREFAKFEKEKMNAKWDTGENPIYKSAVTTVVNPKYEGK
Integrin alpha-5/beta-1, sequence (P08648 42-894 limits assumed): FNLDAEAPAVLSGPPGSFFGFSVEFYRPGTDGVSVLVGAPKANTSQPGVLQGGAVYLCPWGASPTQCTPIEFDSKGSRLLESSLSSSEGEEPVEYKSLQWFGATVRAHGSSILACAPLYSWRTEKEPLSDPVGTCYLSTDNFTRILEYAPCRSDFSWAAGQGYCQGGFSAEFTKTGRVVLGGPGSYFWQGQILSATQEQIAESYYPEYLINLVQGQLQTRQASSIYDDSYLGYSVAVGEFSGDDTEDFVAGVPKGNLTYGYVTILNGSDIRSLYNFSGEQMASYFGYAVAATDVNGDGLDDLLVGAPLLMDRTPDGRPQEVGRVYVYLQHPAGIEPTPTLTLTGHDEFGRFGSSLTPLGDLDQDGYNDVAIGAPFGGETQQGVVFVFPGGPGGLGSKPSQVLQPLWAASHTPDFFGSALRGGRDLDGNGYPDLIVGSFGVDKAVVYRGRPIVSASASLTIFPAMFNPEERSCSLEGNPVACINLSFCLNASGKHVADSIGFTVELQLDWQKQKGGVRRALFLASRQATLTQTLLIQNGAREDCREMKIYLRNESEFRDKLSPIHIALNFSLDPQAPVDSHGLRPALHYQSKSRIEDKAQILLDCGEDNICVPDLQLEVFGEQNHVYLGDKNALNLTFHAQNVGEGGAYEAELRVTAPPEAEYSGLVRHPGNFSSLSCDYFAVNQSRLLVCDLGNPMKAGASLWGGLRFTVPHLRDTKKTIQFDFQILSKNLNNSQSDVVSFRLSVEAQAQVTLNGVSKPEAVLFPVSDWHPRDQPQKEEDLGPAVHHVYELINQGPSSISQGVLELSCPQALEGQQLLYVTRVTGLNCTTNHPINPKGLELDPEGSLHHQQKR
Integrin alpha-5/beta-1, sequence (P08648 895-1049 limits assumed): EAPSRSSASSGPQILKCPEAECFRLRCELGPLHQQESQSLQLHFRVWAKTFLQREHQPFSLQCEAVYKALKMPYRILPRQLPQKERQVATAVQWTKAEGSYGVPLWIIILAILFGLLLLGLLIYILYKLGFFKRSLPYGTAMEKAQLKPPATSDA
Integrin alpha-V/beta-3, sequence (P05106 27-788 limits assumed): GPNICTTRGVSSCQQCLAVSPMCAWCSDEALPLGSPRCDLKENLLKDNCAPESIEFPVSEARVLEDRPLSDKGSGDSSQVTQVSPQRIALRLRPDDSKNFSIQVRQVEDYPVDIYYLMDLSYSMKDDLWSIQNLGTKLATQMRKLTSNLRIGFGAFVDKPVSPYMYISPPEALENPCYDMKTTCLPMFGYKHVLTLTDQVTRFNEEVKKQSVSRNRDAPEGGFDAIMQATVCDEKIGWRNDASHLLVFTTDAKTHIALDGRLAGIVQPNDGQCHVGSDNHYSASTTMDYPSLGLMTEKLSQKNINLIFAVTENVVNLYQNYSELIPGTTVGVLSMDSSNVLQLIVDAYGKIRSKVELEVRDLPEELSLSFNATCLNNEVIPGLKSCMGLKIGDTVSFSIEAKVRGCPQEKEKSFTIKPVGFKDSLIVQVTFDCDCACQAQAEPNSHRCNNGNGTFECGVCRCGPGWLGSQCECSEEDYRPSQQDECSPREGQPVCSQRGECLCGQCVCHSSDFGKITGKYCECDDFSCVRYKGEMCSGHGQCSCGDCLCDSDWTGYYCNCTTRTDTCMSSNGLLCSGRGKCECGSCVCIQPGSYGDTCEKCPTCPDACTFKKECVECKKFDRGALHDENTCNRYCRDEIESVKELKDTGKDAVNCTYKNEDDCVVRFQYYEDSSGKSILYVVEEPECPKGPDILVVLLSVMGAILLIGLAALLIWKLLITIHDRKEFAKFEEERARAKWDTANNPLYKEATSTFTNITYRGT
Integrin alpha-V/beta-3, sequence (P06756 31-889 limits assumed): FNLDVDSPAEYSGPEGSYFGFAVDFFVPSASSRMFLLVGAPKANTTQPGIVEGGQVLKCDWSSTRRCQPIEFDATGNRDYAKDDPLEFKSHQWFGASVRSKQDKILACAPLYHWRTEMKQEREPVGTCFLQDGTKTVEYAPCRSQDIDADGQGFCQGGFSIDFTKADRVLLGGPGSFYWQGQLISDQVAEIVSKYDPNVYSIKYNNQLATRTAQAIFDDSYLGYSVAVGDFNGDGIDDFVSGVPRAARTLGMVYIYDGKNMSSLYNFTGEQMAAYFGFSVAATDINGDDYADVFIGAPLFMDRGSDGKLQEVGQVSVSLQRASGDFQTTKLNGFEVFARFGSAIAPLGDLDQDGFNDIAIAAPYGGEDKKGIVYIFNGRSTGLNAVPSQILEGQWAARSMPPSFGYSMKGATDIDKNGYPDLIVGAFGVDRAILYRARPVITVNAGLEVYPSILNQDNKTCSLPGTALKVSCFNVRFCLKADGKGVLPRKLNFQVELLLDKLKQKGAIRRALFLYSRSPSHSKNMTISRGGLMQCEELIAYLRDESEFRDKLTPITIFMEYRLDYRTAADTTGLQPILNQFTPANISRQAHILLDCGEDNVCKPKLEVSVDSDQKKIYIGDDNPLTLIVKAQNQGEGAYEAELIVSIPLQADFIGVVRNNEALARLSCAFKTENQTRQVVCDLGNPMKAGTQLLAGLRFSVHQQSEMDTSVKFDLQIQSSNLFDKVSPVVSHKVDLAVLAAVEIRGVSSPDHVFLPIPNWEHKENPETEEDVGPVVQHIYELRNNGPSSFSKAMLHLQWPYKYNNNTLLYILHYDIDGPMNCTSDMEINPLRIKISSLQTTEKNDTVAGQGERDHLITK
Integrin alpha-V/beta-3, sequence (P06756 891-1048 limits assumed): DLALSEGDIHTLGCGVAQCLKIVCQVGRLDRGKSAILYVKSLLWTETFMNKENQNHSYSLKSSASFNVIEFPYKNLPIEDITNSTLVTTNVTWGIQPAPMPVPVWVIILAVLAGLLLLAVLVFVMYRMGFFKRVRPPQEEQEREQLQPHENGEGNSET
E3 ubiquitin-protein ligase Mdm2, sequence (Q00987 whole entry): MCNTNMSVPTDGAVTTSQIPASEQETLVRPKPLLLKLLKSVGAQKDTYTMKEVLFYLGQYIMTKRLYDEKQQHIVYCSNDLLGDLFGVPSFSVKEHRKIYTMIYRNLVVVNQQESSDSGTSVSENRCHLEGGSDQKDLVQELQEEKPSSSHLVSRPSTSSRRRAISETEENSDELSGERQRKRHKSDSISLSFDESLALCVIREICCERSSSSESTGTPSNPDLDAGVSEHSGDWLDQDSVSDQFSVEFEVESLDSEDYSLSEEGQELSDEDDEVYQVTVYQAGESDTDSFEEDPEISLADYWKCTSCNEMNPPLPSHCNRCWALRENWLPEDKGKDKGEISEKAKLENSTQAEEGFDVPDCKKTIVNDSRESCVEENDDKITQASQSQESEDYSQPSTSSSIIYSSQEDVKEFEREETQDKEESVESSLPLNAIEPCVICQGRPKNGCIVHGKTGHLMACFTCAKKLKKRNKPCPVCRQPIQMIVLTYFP

Row | Structure (SMILES) | IC50 (Integrin alpha-V/beta-3) | IC50 (Integrin alpha-5/beta-1) | other results
1 | N=C(N)Nc1cccc(C(=O)NCC(=O)N[C@@H](CC(=O)O)C(=O)NCc2cccc(-c3ccccc3)c2)c1 | 1.2 nM | 18 nM | IC50 (Protein Mdm4): > 1000 nM
2 | C[C@H](NC(=O)[C@H](CC(=O)O)NC(=O)CNC(=O)c1cccc(NC(=N)N)c1)c1ccccc1 | 0.91 nM | 20 nM | 
3 | N=C(N)Nc1cccc(C(=O)NCC(=O)N[C@@H](CC(=O)O)C(=O)Nc2cccc3ccccc23)c1 | 4.5 nM | 22 nM | 
4 | N=C(N)Nc1cccc(C(=O)NCC(=O)N[C@@H](CC(=O)O)C(=O)NCCc2ccccc2)c1 | 2.8 nM | 28 nM | 
5 | N=C(N)Nc1cccc(C(=O)NCC(=O)N[C@@H](CC(=O)O)C(=O)NCCc2c[nH]c3ccccc23)c1 | 4 nM | 36 nM | IC50 (Protein Mdm4): > 1000 nM
6 | N=C(N)Nc1cccc(C(=O)NCC(=O)N[C@@H](CC(=O)O)C(=O)NCC(c2ccccc2)c2ccccc2)c1 | 0.91 nM | 22 nM | IC50 [1]: > 1000 nM
7 | N=C(N)Nc1cccc(C(=O)NCC(=O)N[C@@H](CC(=O)O)C(=O)NCCc2ccc3ccccc3c2)c1 | 2.2 nM | 76 nM | 
8 | N=C(N)Nc1cccc(C(=O)NCC(=O)N[C@@H](CC(=O)O)C(=O)NC(c2ccccc2)c2ccccc2)c1 | 1.4 nM | 22 nM | Activity (T98G [2]): inactive; inhibition (Homo sapiens [3]): inactive; Activity (U-87 MG [4]): 80%; Activity (T98G [5]): Active; IC50 (U-87 MG [6]): 116 nM; inhibition (Homo sapiens [7]): Active; inhibition (Homo sapiens [8]): Active; inhibition (Homo sapiens [9]): Active; inhibition (Homo sapiens [10]): Active
9 | N=C(N)Nc1cccc(C(=O)NCC(=O)N[C@@H](CC(=O)O)C(=O)NCc2ccccc2)c1 | 0.79 nM | 31 nM | IC50 [1]: > 1000 nM
